{"data": "Published values collected from several papers", "target": "Proto-oncogene tyrosine-protein kinase ROS (ROS1, Homo sapiens, UniProt P08922)", "note": "Protocols differ between the studies behind these lines."}
{"Structure (SMILES)": "Cc1cnc(Nc2ccc(C(=O)N3CCC(N4CCCC4)CC3)cc2)nc1-c1cc2ccccc2s1", "read-out": "binding", "technique": "competition with immobilised ligand", "concentration": "1 µM", "remaining binding": "31%"}
{"Structure (SMILES)": "C[C@@H]1CCN(c2nccc(-c3cnn4ncccc34)n2)C1", "read-out": "binding", "concentration": "1 µM", "remaining binding": "99%"}
{"Structure (SMILES)": "O=C(Nc1cccnn1)N1CCC(=Cc2cccc(Oc3ccc(C(F)(F)F)cn3)c2)CC1", "read-out": "cell-free assay", "technique": "competition with immobilised ligand", "concentration": "1 µM", "remaining binding": "80%"}
{"Structure (SMILES)": "N[C@@H]1CCN(c2nccc(-c3cnn4ncccc34)n2)C1", "read-out": "binding", "concentration": "1 µM", "remaining binding": "72%"}
{"Structure (SMILES)": "O=C(c1ccc(Nc2ncc(Cl)c(-c3cc4ccccc4s3)n2)cc1)N1CCC(N2CCCC2)CC1", "read-out": "binding", "technique": "competition with immobilised ligand", "concentration": "1 µM", "remaining binding": "31%"}
{"Structure (SMILES)": "CN(C)c1nccc(-c2cnn3ncccc23)n1", "read-out": "binding", "concentration": "1 µM", "remaining binding": "100%"}
{"Structure (SMILES)": "O=C(NCCCN1CCOCC1)c1ccc(Nc2nccc(-c3cc4ccccc4s3)n2)cc1", "read-out": "binding", "technique": "competition with immobilised ligand", "concentration": "1 µM", "remaining binding": "53%"}
{"Structure (SMILES)": "FC(F)(F)Oc1cccc(-c2cnc3ccc(-c4ccncc4)nn23)c1", "read-out": "binding", "technique": "competition with immobilised ligand", "concentration": "5 µM", "remaining binding": "81%"}
{"Structure (SMILES)": "CC1=C(C#N)[C@@H](c2ccc3[nH]nc(C)c3c2)C(C#N)=C(c2ccc(Cl)cc2)N1", "read-out": "cell-free assay", "technique": "competition with immobilised ligand", "concentration": "1 µM", "remaining binding": "100%"}
{"Structure (SMILES)": "C=CC(=O)N1CCC(C(=O)NCC(=O)N2CCN(c3nc(-c4cnc(N)nc4C(F)F)nc(N4CCOCC4)n3)CC2)CC1", "read-out": "binding", "technique": "competition with immobilised ligand", "concentration": "1 µM", "remaining binding": "87%"}
{"Structure (SMILES)": "CN(c1nccc(-c2cnn3ncccc23)n1)C1CC1", "read-out": "binding", "concentration": "1 µM", "remaining binding": "100%"}
{"Structure (SMILES)": "COc1cnc(Nc2cccc(S(N)(=O)=O)c2)nc1N1CCN(c2ccccc2)C(=O)C1", "read-out": "binding", "technique": "competition with immobilised ligand", "concentration": "1 µM", "remaining binding": "100%"}
{"Structure (SMILES)": "CN(CCCC(F)(F)F)c1nccc(-c2cnn3ncccc23)n1", "read-out": "binding", "concentration": "1 µM", "remaining binding": "79%"}
{"Structure (SMILES)": "COc1ncc2cc3ccccc3nc2c1C#N", "read-out": "cell-free assay", "technique": "competition with immobilised ligand", "concentration": "5 µM", "remaining binding": "91%"}
{"Structure (SMILES)": "O=C(Nc1cccnn1)N1CC(C/C=C/c2cncc(Oc3ccc(C(F)(F)F)cn3)n2)C1", "read-out": "cell-free assay", "technique": "competition with immobilised ligand", "concentration": "1 µM", "remaining binding": "100%"}
{"Structure (SMILES)": "CN(C)c1ncc(F)c(-c2cnn3ncccc23)n1", "read-out": "binding", "concentration": "1 µM", "remaining binding": "87%"}
{"Structure (SMILES)": "CC(=O)C1=C(C)N(c2cccc(C(F)(F)F)c2)C(=O)N[C@@H]1c1ccc(C#N)nc1", "read-out": "cell-free assay", "technique": "competition with immobilised ligand", "concentration": "1 µM", "remaining binding": "100%"}
{"Structure (SMILES)": "O=C(Nc1c[nH]nc1C(=O)NC1CCNCC1)c1cc(F)cc(F)c1", "read-out": "binding", "technique": "competition with immobilised ligand", "concentration": "1 µM", "remaining binding": "100%"}
{"Structure (SMILES)": "CN(C)CC#Cc1ccc(OCCCc2sc(N3CCc4cccc(C(=O)Nc5nc6ccccc6s5)c4C3)nc2C(=O)O)c(F)c1", "read-out": "cell-free assay", "technique": "competition with immobilised ligand", "concentration": "1 µM", "remaining binding": "93%"}
{"Structure (SMILES)": "Nc1ncc2c(n1)-c1c([nH]c3ccc(C#CC4CC4)cc13)CCCC2", "read-out": "binding", "technique": "competition with immobilised ligand", "concentration": "1 µM", "remaining binding": "99%"}
{"Structure (SMILES)": "CNCc1ccccc1-c1csc([C@@H](C)Nc2nc(C)nc3cc(OC)c(OC)cc23)c1", "read-out": "cell-free assay", "technique": "competition with immobilised ligand", "concentration": "1 µM", "remaining binding": "84%"}
{"Structure (SMILES)": "CCN1CCN(Cc2ccc(C(=O)Nc3ccc(C)c(Oc4ccc5c(c4)CC(=O)N5)c3)cc2C(F)(F)F)CC1", "read-out": "binding", "technique": "competition with immobilised ligand", "concentration": "1 µM", "remaining binding": "100%"}
